Results published in PubChem BioAssay.
The source made the active and inactive calls.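 How the source made its calls, unless noted: active means GFP response above 150% of the DMSO level; inconclusive means fewer than 70 events counted for a yeast strain; inactive means the rest.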

Tests used:
[1] = hit retest on RPL19A-GFP reporter strain – cell-based, S. cerevisiae, flow cytometry, cherry picks, mother/daughter gates, confirmation (AID 2270;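 active means GFP response below 50% of the DMSO control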); conditions: 3 h, at 10 µM, stronger effect = lower value, 100 = same GFP as DMSO wells
[2] = yeast TOR pathway reporter LAP4-GFP change – cell-based, cherry picks, flow cytometry, mother/daughter gates, confirmation (AID 2271;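 active means GFP response above 150% of the DMSO control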;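 further: ratio of sample to DMSO plate mean so 100% equals DMSO level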); conditions: S. cerevisiae LAP4-GFP strain, 3 h, at 10 µM, stronger effect = higher value, 100 means same as DMSO control
How it was run: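 System: GFP-fusion yeast strain; Incubation: compound exposure 3 h at 30 °C, end-over-end rotation; Measured by: GFP by flow cytometry; Read-out: median GFP fluorescence as percent of plate-mean DMSO wells; Medium: synthetic complete (SC) yeast growth medium; Compound: single test-compound dose, 10 µM final; Benchmarks: DMSO-only negative wells, rapamycin 400 ng/mL positive wells.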

[3] = TOR pathway reporter MEP2-GFP, retest of hits – S. cerevisiae, flow cytometry GFP, cherry picks, confirmation (AID 2272;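 active means GFP response above 150% of the DMSO control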;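 further: ratio of well signal to plate DMSO mean so 100% equals DMSO level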); conditions: S. cerevisiae MEP2-GFP strain, 3 h, at 10 µM, stronger effect = higher value
[4] = yeast AGP1-GFP fluorescence change, single-dose – cell-based, flow cytometry, S. cerevisiae, cherry picks, confirmation (AID 2273);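 further: median GFP channel fluorescence over the whole cell population gate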; conditions: S. cerevisiae AGP1-GFP strain, 3 h, at 10 µM
[5] = TOR pathway CIT2 reporter hit retest – S. cerevisiae, GFP fusion, cherry picks, mother/daughter gates, confirmation (AID 2274); conditions: S. cerevisiae CIT2-GFP strain, flow cytometry, 3 h, at 10 µM, stronger effect = higher value
[6] = measured here: daughter cell gate
[7] = measured here: mother cell gate
[8] = measured here: daughter cell gate response
[9] = measured here: mother cell gate response

Compound | GFP response vs DMSO [1] | GFP response vs DMSO [1, 6] | GFP response vs DMSO [1, 7] | GFP response relative to DMSO [2] | GFP response relative to DMSO [2, 8] | GFP response relative to DMSO [2, 9] | GFP response vs DMSO [3] | GFP response, % of DMSO [4] | GFP response, % of DMSO [5] | GFP response, % of DMSO [5, 6] | GFP response, % of DMSO [5, 7]
CSc1ccc(/C=C/C(=O)c2ccc(NC(C)=O)cc2)cc1 | 111% (inactive) | 93.2% | 94.5% | 111% (inactive) | 104% | 113% | 101% (inactive) | 97.5% (inactive) | 91.5% (inactive) | 90.2% | 82.1%
Cc1ccc(NC(=O)CC2SC(=O)N(c3ccccc3)C2=O)cc1 (stereo not drawn) | 97.8% (inactive) | 101% | 94.5% | 142% (inactive) | 140% | 143% | 112% (inactive) | 98.9% (inactive) | 102% (inactive) | 104% | 94.5%
O=C(O)CCCn1nc(-c2ccccc2)c2ccccc21 | 99% (inactive) | 98.4% | 100% | 112% (inactive) | 112% | 111% | 103% (inactive) | 101% (inactive) | 103% (inactive) | 106% | 96.8%
Oc1c(CN2CCCCC2)cc(Br)c2cccnc12 | 106% (inactive) | 103% | 105% | 208% (active) | 181% | 208% | 118% (inactive) | 96.7% (inactive) | 102% (inactive) | 104% | 91%
CNc1cc(CSC)nc(SCc2ccc(Cl)cc2Cl)n1 | 93.5% (inactive) | 88.6% | 96.1% | 125% (inactive) | 118% | 131% | 102% (inactive) | 90.4% (inactive) | 88.3% (inactive) | 86.2% | 89%
N#C/C(=C/c1ccc(N2CCOCC2)o1)c1ccc(Br)cc1 | 96.6% (inactive) | 95.9% | 95% | 114% (inactive) | 114% | 115% | 114% (inactive) | 95.5% (inactive) | 102% (inactive) | 101% | 99.3%
COc1cccc2c1Oc1ncccc1N(C(=O)CCC(=O)NCc1ccccc1F)C2 | 100% (inactive) | 101% | 101% | 142% (inactive) | 147% | 139% | 135% (inactive) | 105% (inactive) | 148% (inactive) | 150% | 147%
O=C(O)CSC1CC(=O)N(c2ccc(Cl)c(Cl)c2)C1=O (stereo not drawn) | 97.8% (inactive) | 97.8% | 97.5% | 108% (inactive) | 113% | 107% | 101% (inactive) | 101% (inactive) | 100% (inactive) | 99.3% | 100%
COc1ccc(N2CCN(C(=O)CCc3nnc4ccc(N5CCCC5)nn34)CC2)cc1 | 101% (inactive) | 99.2% | 101% | 96.2% (inactive) | 98.7% | 97.2% | 100% (inactive) | 97.8% (inactive) | 104% (inactive) | 101% | 104%
CN(C(=O)c1cccnc1)c1nc(-c2ccccc2)cs1 | 97.6% (inactive) | 97.3% | 95% | 102% (inactive) | 99% | 102% | 106% (inactive) | 96.1% (inactive) | 98.6% (inactive) | 99.3% | 96%
COc1cccc(/C=C2\C(=O)N(c3cccc(C)c3)C(=O)c3ccccc32)c1 | 96% (inactive) | 92% | 92.8% | 168% (active) | 145% | 180% | 98.8% (inactive) | 104% (inactive) | 79.7% (inactive) | 84.1% | 71.8%
O=S(=O)(Nc1nc2ccccc2nc1Cl)c1ccc2ccccc2c1 | 98.4% (inactive) | 97.9% | 98.1% | 95.7% (inactive) | 92.6% | 97.3% | 96.8% (inactive) | 95.9% (inactive) | 88.6% (inactive) | 88.4% | 88.2%
CC(=O)Nc1ccc(NC(=O)c2nc(S(=O)(=O)Cc3cccc(C)c3)ncc2Cl)cc1 | 102% (inactive) | 99.5% | 103% | 93.8% (inactive) | 97.2% | 95.2% | 100% (inactive) | 97.4% (inactive) | 104% (inactive) | 103% | 105%
Nc1ccc(C(=O)N/N=C/c2ccccc2)cc1 | 105% (inactive) | 102% | 106% | 102% (inactive) | 99.1% | 102% | 101% (inactive) | 108% (inactive) | 100% (inactive) | 101% | 99.3%
CC(C)Cn1c(=O)c(C(=O)Nc2ccncc2)c(O)c2ccccc21 | 94.7% (inactive) | 101% | 85% | 160% (active) | 122% | 155% | 117% (inactive) | 88.7% (inactive) | 97.8% (inactive) | 99.7% | 90.2%
Cc1cccn2c(=O)c(/C=C(\C#N)C(=O)NCc3ccco3)c(N3CCC(C(N)=O)CC3)nc12 | 89.5% (inactive) | 90.9% | 91.4% | 99.8% (inactive) | 99.7% | 100% | 103% (inactive) | 101% (inactive) | 92.2% (inactive) | 95.2% | 92.8%
COc1ccc(/C=C/C(=O)c2ccc(Cl)cc2)c(OC)c1 | 97.6% (inactive) | 98.9% | 96.1% | 104% (inactive) | 102% | 106% | 100% (inactive) | 90.2% (inactive) | 99.7% (inactive) | 99.1% | 97.3%

Compound | GFP response vs DMSO [1] | GFP response vs DMSO [1, 6] | GFP response vs DMSO [1, 7] | GFP response relative to DMSO [2] | GFP response relative to DMSO [2, 8] | GFP response relative to DMSO [2, 9] | GFP response vs DMSO [3] | GFP response, % of DMSO [4] | GFP response, % of DMSO [5] | GFP response, % of DMSO [5, 6] | GFP response, % of DMSO [5, 7]
CNC(=O)/C(C#N)=C/c1c(N2CC(C)OC(C)C2)nc2ccccn2c1=O (stereo not drawn) | 97.6% (inactive) | 88.7% | 90.1% | 94.4% (inactive) | 92.6% | 92% | 101% (inactive) | 110% (inactive) | 98.8% (inactive) | 95.6% | 85.8%
Cc1cccc(OCCN2CSC(=S)N(C)C2)c1 | 95.6% (inactive) | 94.4% | 92.7% | 174% (active) | 161% | 167% | 168% (inactive) | 118% (inactive) | 131% (inactive) | 130% | 122%
Nc1cc(N)nc(SCC(=O)N2CCc3ccccc32)n1 | 100% (inactive) | 101% | 99.7% | 97.9% (inactive) | 97.6% | 96.1% | 105% (inactive) | 98.5% (inactive) | 101% (inactive) | 101% | 101%
Cc1cc(O)c(C(=O)/C=C/c2ccccc2)c(=O)o1 | 97.6% (inactive) | 101% | 96.1% | 144% (inactive) | 139% | 148% | 100% (inactive) | 97% (inactive) | 96.5% (inactive) | 99.7% | 95.5%
C=CCn1c(=N)c(C#N)cc2c(=O)n3ccccc3nc21 | 98% (inactive) | 95.4% | 93% | 99.2% (inactive) | 99.2% | 98.3% | 105% (inactive) | 100% (inactive) | 101% (inactive) | 97.2% | 87.8%
COc1ccccc1C(=O)NNC(=S)NC(=O)c1cccs1 | 116% (inactive) | 126% | 107% | 225% (active) | 181% | 202% | 128% (inactive) | 89.6% (inactive) | 121% (inactive) | 124% | 108%
CC(C)(C)c1ccc(C(=O)N/N=C/c2cccc(Cl)c2)cc1 | 96% (inactive) | 96.4% | 95.4% | 100% (inactive) | 101% | 102% | 99.3% (inactive) | 97% (inactive) | 91.7% (inactive) | 92.3% | 92.6%
CCCc1[nH]nc2c1C(c1cccc(OC)c1)C(C#N)=C(N)O2 (stereo not drawn) | 103% (inactive) | 101% | 103% | 98.2% (inactive) | 95.9% | 97.3% | 105% (inactive) | 98.6% (inactive) | 102% (inactive) | 97.4% | 103%
COc1cc(C)c(C)cc1S(=O)(=O)N1CCCCC1c1cccnc1 (stereo not drawn) | 98.4% (inactive) | 98.8% | 99.2% | 102% (inactive) | 105% | 99.5% | 99.5% (inactive) | 100% (inactive) | 96.4% (inactive) | 100% | 95.6%
O=C1C(Cl)=C(Nc2ccccc2O)C(=O)N1c1ccccc1 | 97.4% (inactive) | 98% | 97.1% | 112% (inactive) | 108% | 113% | 104% (inactive) | 103% (inactive) | 99.3% (inactive) | 100% | 98%
O=C(O)CSc1nnc(-c2ccncc2)n1CCc1ccccc1 | 98.2% (inactive) | 98.4% | 100% | 102% (inactive) | 98.7% | 103% | 100% (inactive) | 98.3% (inactive) | 91.3% (inactive) | 91.5% | 90.2%
O=C(O)c1ccc(Sc2ccccn2)c([N+](=O)[O-])c1 | 98% (inactive) | 99.1% | 98.2% | 96.7% (inactive) | 97.6% | 95.1% | 102% (inactive) | 97% (inactive) | 99.7% (inactive) | 101% | 98.5%
O=C(Nc1ccc(NC(=O)c2cc3ccccc3o2)cc1)c1ccco1 | 100% (inactive) | 97.6% | 101% | 97% (inactive) | 95.9% | 97.3% | 101% (inactive) | 106% (inactive) | 98.8% (inactive) | 99.2% | 98.1%
O=C(c1ccccn1)c1conc1C(=O)c1ccc(Br)cc1 | 98.2% (inactive) | 93.9% | 102% | 204% (active) | 159% | 213% | 153% (inactive) | 105% (inactive) | 139% (inactive) | 126% | 147%
CC(=O)Nc1ccc(S(=O)(=O)NC(CC(=O)NCCC2=CCCCC2)C(C)C)cc1 (stereo not drawn) | 99.8% (inactive) | 99.4% | 101% | 99.2% (inactive) | 99.2% | 96.1% | 102% (inactive) | 101% (inactive) | 101% (inactive) | 101% | 101%
CCCn1c(=O)c(C(=O)Nc2ccccc2C(=O)OCC)c(O)c2ccccc21 | 95.1% (inactive) | 96.7% | 95.2% | 95.3% (inactive) | 94.4% | 97.4% | 108% (inactive) | 110% (inactive) | 100% (inactive) | 103% | 100%
